Test results: ChEMBL document CHEMBL3808334, “Synthesis and in vitro evaluation of novel triazine analogues as anticancer agents and their interaction studies with bovine serum albumin” (Eur J Med Chem, 2016)

How the values were obtained:
Format in all cases: functional
[1] = tested on: NCI-H226; assay: Growth inhibition of human NCI-H226 cells assessed as cell growth at 10^-7 M incubated for 48 hrs by sulforhodamine B assay; conditions: NCI-H226, 48 h, read-out: Activity
[2] = tested on: MDA-MB-435; assay: Growth inhibition of human MDA-MB-435 cells assessed as cell growth at 10^-5 M incubated for 48 hrs by sulforhodamine B assay; conditions: MDA-MB-435, 48 h, read-out: Activity
[3] = tested on: CCRF-CEM; assay: Growth inhibition of human CCRF-CEM cells assessed as cell growth at 10^-6 M incubated for 48 hrs by sulforhodamine B assay; conditions: read-out: Activity
Procedure, shortened: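 Leukemia line in the five-dose format: five concentrations from 10-fold or ½-log serial dilutions. Plated at 5,000–40,000 cells per well, preincubated 24 h, then compound added for 48 h at 37 °C, 5% CO₂. Sulforhodamine B absorbance read at 515 nm. Growth is computed against time-zero (Tz) and control (C) readings; GI₅₀ is where [(Ti−Tz)/(C−Tz)]×100 = 50.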

[4] = tested on: MCF7; assay: Growth inhibition of human MCF7 cells assessed as cell growth at 10^-6 M incubated for 48 hrs by sulforhodamine B assay; conditions: MCF7, 48 h, read-out: Activity
[5] = Growth inhibition of human COLO205 cells assessed as cell growth at 10^-5 M incubated for 48 hrs by sulforhodamine B assay; conditions: COLO 205, 48 h, read-out: Activity
Procedure, shortened: (§1)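 Cells seeded at 5,000–40,000/well according to doubling time and preincubated 24 h at 37 °C, 5% CO2. Time-zero plates were TCA-fixed. DMSO concentrate was diluted in medium with 50 µg/ml gentamicin to give five concentrations (10-fold or ½ log steps), then exposed 48 h. Cells were TCA-fixed, stained with 0.4% SRB and read at 515 nm. Percent growth was taken against time-zero and control; GI50, TGI and LC50 derived.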

[6] = Growth inhibition of human RXF393 cells assessed as cell growth at 10^-8 M incubated for 48 hrs by sulforhodamine B assay; conditions: RXF 393, 48 h, read-out: Activity
[7] = Growth inhibition of human PC3 cells assessed as cell growth at 10^-6 M incubated for 48 hrs by sulforhodamine B assay; conditions: PC-3, 48 h, read-out: Activity
[8] = Growth inhibition of human HL-60(TB) cells assessed as cell growth at 10^-7 M incubated for 48 hrs by sulforhodamine B assay; conditions: HL-60, 48 h, read-out: Activity
Procedure, shortened: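 Cells plated at 5,000–40,000/well according to doubling time and preincubated 24 h at 37 °C, 5% CO₂, with time-zero plates TCA-fixed. Drugs were kept as DMSO concentrates at 400× the top concentration and diluted in medium with 50 µg/ml gentamicin. Five 10-fold or ½-log dilutions were run for 48 h, followed by SRB staining and A515. Percent growth = (Ti−Tz)/(C−Tz)×100, or (Ti−Tz)/Tz×100 when Ti<Tz.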

[9] = Growth inhibition of human DU145 cells assessed as cell growth at 10^-6 M incubated for 48 hrs by sulforhodamine B assay; conditions: DU-145, 48 h, read-out: Activity; procedure, shortened: as §1
[10] = tested on: SK-MEL-5; assay: Growth inhibition of human SK-MEL-5 cells assessed as cell growth at 10^-6 M incubated for 48 hrs by sulforhodamine B assay; conditions: SK-MEL-5, 48 h, read-out: Activity
[11] = Growth inhibition of human SF268 cells assessed as cell growth at 10^-4 M incubated for 48 hrs by sulforhodamine B assay; conditions: SF-268, 48 h, read-out: Activity
[12] = Growth inhibition of human OVCAR4 cells assessed as cell growth at 10^-8 M incubated for 48 hrs by sulforhodamine B assay; conditions: OVCAR-4, 48 h, read-out: Activity
[13] = Growth inhibition of human LOXIMVI cells assessed as cell growth at 10^-7 M incubated for 48 hrs by sulforhodamine B assay; conditions: LOX IMVI, read-out: Activity
[14] = Growth inhibition of human TK10 cells assessed as cell growth at 10^-7 M incubated for 48 hrs by sulforhodamine B assay; conditions: TK-10, 48 h, read-out: Activity
[15] = tested on: NCI-H460; assay: Growth inhibition of human NCI-H460 cells incubated for 48 hrs by sulforhodamine B assay; conditions: NCI-H460, 48 h
Procedure, shortened: (§2)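 Cells were plated at 5,000–40,000 per well according to doubling time and preincubated 24 h at 37 °C in 5% CO2; time-zero plates were then TCA-fixed. Five concentrations (10-fold or ½-log dilutions, DMSO stock) were incubated 48 h. Cells were TCA-fixed, stained with 0.4% SRB and read at 515 nm. GI50 was taken where [(Ti−Tz)/(C−Tz)]×100 = 50.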

[16] = tested on: M14; assay: Growth inhibition of human M14 cells assessed as cell growth at 10^-7 M incubated for 48 hrs by sulforhodamine B assay; conditions: M14, 48 h, read-out: Activity
[17] = tested on: KM12; assay: Growth inhibition of human KM12 cells assessed as cell growth at 10^-5 M incubated for 48 hrs by sulforhodamine B assay; conditions: KM12, 48 h, read-out: Activity
[18] = tested on: NCI-H23; assay: Growth inhibition of human NCI-H23 cells assessed as cell growth at 10 uM incubated for 48 hrs by sulforhodamine B assay; conditions: NCI-H23, 48 h, read-out: Activity
[19] = tested on: SK-MEL-2; assay: Growth inhibition of human SK-MEL-2 cells assessed as cell growth at 10^-8 M incubated for 48 hrs by sulforhodamine B assay; conditions: SK-MEL-2, 48 h, read-out: Activity
[20] = tested on: SN12C; assay: Growth inhibition of human SN12C cells assessed as cell growth at 10^-8 M incubated for 48 hrs by sulforhodamine B assay; conditions: read-out: Activity
[21] = Growth inhibition of human DU145 cells assessed as cell growth at 10^-7 M incubated for 48 hrs by sulforhodamine B assay; conditions: DU-145, 48 h, read-out: Activity; procedure, shortened: as §1
[22] = Growth inhibition of human HCC2998 cells assessed as cell growth at 10^-4 M incubated for 48 hrs by sulforhodamine B assay; conditions: HCC 2998, 48 h, read-out: Activity
[23] = Growth inhibition of human SF295 cells incubated for 48 hrs by sulforhodamine B assay; conditions: SF-295, 48 h; procedure, shortened: as §2
[24] = tested on: Malme-3M; assay: Growth inhibition of human MALME-3M cells assessed as cell growth at 10^-7 M incubated for 48 hrs by sulforhodamine B assay; conditions: read-out: Activity
[25] = Growth inhibition of human OVCAR4 cells assessed as cell growth at 10^-4 M incubated for 48 hrs by sulforhodamine B assay; conditions: OVCAR-4, 48 h, read-out: Activity
[26] = Growth inhibition of human SF295 cells assessed as cell growth at 10^-6 M incubated for 48 hrs by sulforhodamine B assay; conditions: SF-295, 48 h, read-out: Activity
[27] = read-out: LC50 (the source's name)
[28] = read-out: pLC50 (the source's name) (converted)

SMILES | growth at 0.1 µM [1] [%] | growth at 10 µM [2] [%] | growth at 1 µM [3] [%] | growth at 1 µM [4] [%] | growth at 10 µM [5] [%] | growth at 0.01 µM [6] [%] | growth at 1 µM [7] [%] | growth at 0.1 µM [8] [%] | growth at 1 µM [9] [%] | growth at 1 µM [10] [%] | growth at 100 µM [11] [%] | growth at 0.01 µM [12] [%] | growth at 0.1 µM [13] [%] | growth at 0.1 µM [14] [%] | GI50 ([15]; read-out: GI50) [nM] | TGI ([15]; read-out: TGI) [nM] | GI50 ([15]; read-out: pGI50 (converted)) [nM] | TGI ([15]; read-out: pTGI (converted)) [nM] | growth at 0.1 µM [16] [%] | growth at 10 µM [17] [%] | other results
Fc1ccc(-c2nc(Nc3ccc(-c4nc5ccccc5[nH]4)cc3)nc(N3CCOCC3)n2)cc1 | 111 | -62 | 92 | 85 | -55 | 102 | 93 | 79 | 98 | 97 | -4 | 99 | 95 | 88 | 2480 | 6510 | 2450 | 6460 | 99 | -28 | CC50 [15, 27]: > 100000 nM; CC50 [15, 28]: > 100000 nM; growth at 10 µM [18]: 11.3%; growth at 0.01 µM [19]: 103%; growth at 0.01 µM [20]: 95%; growth at 0.1 µM [21]: 100%; growth at 100 µM [22]: 2%; GI50 ([23]; read-out: GI50): 1590 nM; CC50 [23, 27]: > 100000 nM; TGI ([23]; read-out: TGI): 4700 nM; GI50 ([23]; read-out: pGI50 (converted)): 1580 nM; CC50 [23, 28]: > 100000 nM; TGI ([23]; read-out: pTGI (converted)): 4680 nM; growth at 0.1 µM [24]: 95%; growth at 100 µM [25]: -23%; growth at 1 µM [26]: 72%
c1ccc2[nH]c(-c3ccc(Nc4nc(N5CCCCC5)nc(N5CCOCC5)n4)cc3)nc2c1 | 84 | -48 | 100 | 87 | -63 | 96 | 101 | 100 | 96 | 97 | -11 | 101 | 95 | 93 | 2440 | 6180 | 2450 | 6170 | 95 | -2 | CC50 [15, 27]: > 100000 nM; CC50 [15, 28]: > 100000 nM; growth at 10 µM [18]: 19.7%; growth at 0.01 µM [19]: 97%; growth at 0.01 µM [20]: 95%; growth at 0.1 µM [21]: 104%; GI50 ([23]; read-out: GI50): 1850 nM; CC50 [23, 27]: 34600 nM; TGI ([23]; read-out: TGI): 4600 nM; GI50 ([23]; read-out: pGI50 (converted)): 1860 nM; CC50 [23, 28]: 34700 nM; TGI ([23]; read-out: pTGI (converted)): 4570 nM; growth at 0.1 µM [24]: 85%; growth at 100 µM [25]: -32%; growth at 1 µM [26]: 84%
c1ccc(-c2nc(Nc3ccc(-c4nc5ccccc5[nH]4)cc3)nc(N3CCOCC3)n2)cc1 | 120 | -90 | 32 | 47 | -73 | 97 | 92 | 26 | 63 | 92 | -78 | 104 | 96 | 106 | 822 | 2460 | 813 | 2450 | 103 | -84 | CC50 [15, 27]: 6670 nM; CC50 [15, 28]: 6610 nM; growth at 10 µM [18]: -59%; growth at 0.01 µM [19]: 105%; growth at 0.01 µM [20]: 96%; growth at 0.1 µM [21]: 95%; growth at 100 µM [22]: -48%; GI50 ([23]; read-out: GI50): 1250 nM; CC50 [23, 27]: 6470 nM; TGI ([23]; read-out: TGI): 2840 nM; GI50 ([23]; read-out: pGI50 (converted)): 1260 nM; CC50 [23, 28]: 6460 nM; TGI ([23]; read-out: pTGI (converted)): 2820 nM; growth at 0.1 µM [24]: 131%; growth at 100 µM [25]: -98%; growth at 1 µM [26]: 64%
Clc1ccc(-c2nc(Nc3ccc(-c4nc5ccccc5[nH]4)cc3)nc(N3CCOCC3)n2)cc1 | 106 | -98 | -19 | -39 | -71 | 100 | 13 | 90 | 26 | 93 | -24 | 103 | 94 | 92 | 222 | 491 | 224 | 490 | 93 | -81 | growth at 10 µM [18]: -83.4%; growth at 0.01 µM [19]: 99%; growth at 0.01 µM [20]: 95%; growth at 0.1 µM [21]: 96%; growth at 100 µM [22]: 2%; GI50 ([23]; read-out: GI50): 1470 nM; TGI ([23]; read-out: TGI): 2990 nM; GI50 ([23]; read-out: pGI50 (converted)): 1480 nM; TGI ([23]; read-out: pTGI (converted)): 3020 nM; growth at 0.1 µM [24]: 101%; growth at 100 µM [25]: -51%; growth at 1 µM [26]: 77%
